According to ChEMBL document CHEMBL4732169, “Design and synthesis of mycobacterial pks13 inhibitors: Conformationally rigid tetracyclic molecules” (Eur J Med Chem, 2021):
≈ marks a conversion by molar mass, not a printed value.

What was measured:
Format in all cases: functional
[1] = system: Mycobacterium tuberculosis; assay: Antitubercular activity against isoniazid/rifampin resistance Mycobacterium tuberculosis KZN494 by MABA assay
How it was run: (§1)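 Microplate alamar blue assay (MABA) against each Mtb strain, either H37Rv or a clinical isolate (drug-susceptible, MDR or XDR). MIC taken as the lowest concentration giving at least 90% reduction of the bacterial growth signal. Each value is the average of three individual measurements.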

[2] = system: Mycobacterium tuberculosis; assay: Antitubercular activity against isoniazid/rifampin/levofloxacin/ofloxacin/kanamycin extensively drug resistance Mycobacterium tuberculosis TF274 XDR by MABA assay; how it was run: as §1
[3] = system: Mycobacterium tuberculosis; assay: Antitubercular activity against extensively drug resistance Mycobacterium tuberculosis R506 XDR by MABA; how it was run: as §1
[4] = system: Mycobacterium tuberculosis; assay: Antitubercular activity against multi drug resistance Mycobacterium tuberculosis V2475 by MABA assay; how it was run: as §1

| SMILES | MIC=<90 [1] [µg/mL] | MIC=<90 [2] [µg/mL] | MIC=<90 [3] [µg/mL] | MIC=<90 [4] [µg/mL] |
| --- | --- | --- | --- | --- |
| O=c1[nH]c2cc(O)ccc2c2oc3ccc(O)c(CN4CCCCC4)c3c12 | 0.0313 (≈ 0.0859 µM) | 0.0156 (≈ 0.0428 µM) | 0.0156 (≈ 0.0428 µM) | 0.0625 (≈ 0.172 µM) |
| NNC(=O)c1ccncc1 [ISONIAZID] | 16 (≈ 117 µM) | 8 (≈ 58.3 µM) | 8 (≈ 58.3 µM) | 16 (≈ 117 µM) |
| NC[C@H]1O[C@H](O[C@H]2[C@H](O)[C@@H](O[C@H]3O[C@H](CO)[C@@H](O)[C@H](N)[C@H]3O)[C@H](N)C[C@@H]2N)[C@H](O)[C@@H](O)[C@@H]1O [KANAMYCIN] | 2 (≈ 4.13 µM) | >128 | >128 | 2 (≈ 4.13 µM) |
| C[C@H]1COc2c(N3CCN(C)CC3)c(F)cc3c(=O)c(C(=O)O)cn1c23.C[C@H]1COc2c(N3CCN(C)CC3)c(F)cc3c(=O)c(C(=O)O)cn1c23.O [LEVOFLOXACIN] | – | 1 | 2 | – |
| CC1COc2c(N3CCN(C)CC3)c(F)cc3c(=O)c(C(=O)O)cn1c23 (configuration not stated) [OFLOXACIN] | 0.5 (≈ 1.38 µM) | 8 (≈ 22.1 µM) | 4 (≈ 11.1 µM) | 0.5 (≈ 1.38 µM) |
| CO[C@H]1/C=C/O[C@@]2(C)Oc3c(C)c(O)c4c(O)c(c(/C=N/N5CCN(C)CC5)c(O)c4c3C2=O)NC(=O)/C(C)=C\C=C\[C@H](C)[C@H](O)[C@@H](C)[C@@H](O)[C@@H](C)[C@H](OC(C)=O)[C@@H]1C [RIFAMPIN] | 128 (≈ 156 µM) | >128 | >128 | 4 (≈ 4.86 µM) |
